pIC50: −log10 of the molar value. Each block holds one molecule with its values, some of them ahead of it. Calls of active or inactive are those of the source. The rule behind the calls is not given here.
How the values were obtained:
[1] = system: Leishmania infantum; experiment: Antileishmanial activity against promastigote form of Leishmania infantum MCAN/ES/2001/UCM-10 after 72 hrs by haemocytometric analysis; type: functional, organism-based
In short: (§1)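 Promastigotes grown at 28 °C in MTL medium with 10% inactivated FCS. Compounds in DMSO (0.1%), diluted in culture medium to 100, 50, 25, 10 and 1. Cells counted at 72 h in a Neubauer haemocytometric chamber. IC50 (50% inhibition) by linear regression of Kc values.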

[2] = Selectivity index, ratio of IC50 for mouse J774.2 cells to IC50 for amastigote form of Leishmania infantum MCAN/ES/2001/UCM-10 infected in J774.2 cells; type: toxicity, cell-based
In short: (§2)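 J774.2 macrophages in MEM + 2 mM glutamine + 20% inactivated FCS were infected with stationary-phase promastigotes (10:1) for 24 h at 37 °C, 5% CO2. After washing, compounds were added at […] for 72 h. Amastigote reduction was scored in methanol-fixed, Giemsa-stained preparations; IC50 by regression; triplicates. SI = J774.2 IC50 (72 h flow cytometry)/amastigote IC50; ratio is versus Glucantime SI.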

[3] = system: Leishmania infantum; experiment: Antileishmanial activity against amastigote form of Leishmania infantum MCAN/ES/2001/UCM-10 infected in J774.2 cells after 72 hrs by haemocytometric analysis; type: functional, organism-based
In short: (§3)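 J774.2 macrophages grown in MEM with 2 mM glutamine and 20% inactivated FCS at 37 °C in 5% CO2. Infected with stationary-phase promastigotes at 10:1 for 24 h, then washed free of non-phagocytosed parasites. Compounds at 1, 10, 25, 50 and 100 for 72 h. Amastigotes counted on methanol-fixed, Giemsa-stained preparations and % reduction taken vs untreated. IC50 by linear regression of Kc values; three separate determinations.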

[4] = Selectivity index, ratio of IC50 for mouse J774.2 cells to IC50 for amastigote form of Leishmania braziliensis MHOM/BR/1975/M2904 infected in J774.2 cells; type: toxicity, cell-based; in short: as §2
[5] = Selectivity index, ratio of IC50 for mouse J774.2 cells to IC50 for promastigote form of Leishmania infantum MCAN/ES/2001/UCM-10; type: toxicity
In short: (§4)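 J774.2 toxicity: 72 h at the same concentrations, viability by flow cytometry with propidium iodide/fluorescein diacetate; IC50 by linear regression. SI = macrophage IC50/parasite IC50; ratio is compound SI over Glucantime SI.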

[6] = system: Leishmania infantum; experiment: Antileishmanial activity against axenic amastigote form of Leishmania infantum MCAN/ES/2001/UCM-10 after 72 hrs by haemocytometric analysis; type: functional, organism-based
In short: (§5)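 Axenic amastigotes made by culturing promastigotes 3 days at 37 °C in M199 with 10% heat-inactivated FCS plus organic acids, amino acids, sucrose, bicarbonate, MES, haemin and gentamicin, pH 5.4. Compound effect counted in a Neubauer haemocytometer chamber. IC50 by linear regression of Kc values at 1, 10, 25, 50 and 100.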

[7] = system: Leishmania braziliensis; experiment: Antileishmanial activity against amastigote form of Leishmania braziliensis MHOM/BR/1975/M2904 infected in J774.2 cells after 72 hrs by haemocytometric analysis; type: functional, cell-based, MHOM/BR/75/M2904; in short: as §3
[8] = Selectivity index, ratio of IC50 for mouse J774.2 cells to IC50 for axenic amastigote form of Leishmania infantum MCAN/ES/2001/UCM-10; type: toxicity
In short: (§6)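 Axenic amastigotes obtained by 3-day promastigote transformation in supplemented M199 + 10% heat-inactivated FCS, pH 5.4, 37 °C. […] Host toxicity: J774.2, 72 h, PI/FDA flow cytometry. SI = macrophage IC50/axenic amastigote IC50; ratio is compound SI over Glucantime SI.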

[9] = Selectivity index, ratio of IC50 for mouse J774.2 cells to IC50 for promastigote form of Leishmania braziliensis MHOM/BR/1975/M2904; type: toxicity
[10] = system: Leishmania braziliensis; experiment: Antileishmanial activity against axenic amastigote form of Leishmania braziliensis MHOM/BR/1975/M2904 after 72 hrs by haemocytometric analysis; type: functional, MHOM/BR/75/M2904; in short: as §5
[11] = Selectivity index, ratio of IC50 for mouse J774.2 cells to IC50 for axenic amastigote form of Leishmania braziliensis MHOM/BR/1975/M2904; type: toxicity; in short: as §6
[12] = system: Leishmania braziliensis; experiment: Antileishmanial activity against promastigote form of Leishmania braziliensis MHOM/BR/1975/M2904 assessed as electro-dense vesicles at IC25 concentration after 96 hrs by MET microscopic analysis; type: functional; settings: MHOM/BR/75/M2904
In short: (§7)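 Promastigotes at 5 × 10^5 cells/mL in MTL medium with compound at IC25 for 96 h. Ultrastructure examined by transmission electron microscopy against untreated control parasites.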

[13] = Ratio of compound selectivity index to glucantime selectivity index for amastigote form of Leishmania infantum MCAN/ES/2001/UCM-10 infected in J774.2 cells over mouse J774.2 cells; in short: as §2
[14] = system: Leishmania braziliensis; experiment: Antileishmanial activity against promastigote form of Leishmania braziliensis MHOM/BR/1975/M2904 assessed as cytoplasmic alterations at IC25 concentration after 96 hrs by MET microscopic analysis; type: functional; settings: MHOM/BR/75/M2904; in short: as §7
[15] = Ratio of compound selectivity index to glucantime selectivity index for axenic amastigote form of Leishmania infantum MCAN/ES/2001/UCM-10 over mouse J774.2 cells; in short: as §6
[16] = system: Leishmania braziliensis; experiment: Antileishmanial activity against promastigote form of Leishmania braziliensis MHOM/BR/1975/M2904 after 72 hrs by haemocytometric analysis; type: functional; settings: MHOM/BR/75/M2904, 72 h; in short: as §1
[17] = system: Leishmania braziliensis; experiment: Antileishmanial activity against promastigote form of Leishmania braziliensis MHOM/BR/1975/M2904 assessed as mortality at IC25 concentration after 96 hrs by MET microscopic analysis; type: functional; settings: MHOM/BR/75/M2904; in short: as §7
[18] = Ratio of compound selectivity index to glucantime selectivity index for promastigote form of Leishmania infantum MCAN/ES/2001/UCM-10 over mouse J774.2 cells; in short: as §4
[19] = Ratio of compound selectivity index to glucantime selectivity index for promastigote form of Leishmania braziliensis MHOM/BR/1975/M2904 over mouse J774.2 cells
[20] = system: J774.2; experiment: Cytotoxicity against mouse J774.2 cells after 72 hrs by PI-staining based flow cytometric analysis; type: cell-based; settings: J774.2, 72 h
In short: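 J774.2 macrophages (ECACC 91051511, female BALB/c mouse tumour) treated 72 h with 100, 50, 25, 10 and 1 of compound. Propidium iodide then fluorescein diacetate each added for 10 min at 28 °C in the dark. Cells pelleted at 400g, washed in PBS and analysed by flow cytometry. Viability % vs control; IC50 by linear regression of Kc values.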

[21] = Ratio of compound selectivity index to glucantime selectivity index for amastigote form of Leishmania braziliensis MHOM/BR/1975/M2904 infected in J774.2 cells over mouse J774.2 cells; in short: as §2
[22] = system: Leishmania braziliensis; experiment: Antileishmanial activity against promastigote form of Leishmania braziliensis MHOM/BR/1975/M2904 assessed as empty cytoplasmic at IC25 concentration after 96 hrs by MET microscopic analysis; type: functional; settings: MHOM/BR/75/M2904; in short: as §7
[23] = Ratio of compound selectivity index to glucantime selectivity index for axenic amastigote form of Leishmania braziliensis MHOM/BR/1975/M2904 over mouse J774.2 cells; in short: as §6
[24] = system: Leishmania infantum; experiment: (§8) Antileishmanial activity against promastigote form of Leishmania infantum MCAN/ES/2001/UCM-10 infected in J774.2 cells assessed as inhibition of infection in host cells at IC25 concentration incubated for 12 hrs followed by compound washout measured after 48 hrs by microscopic analysis; type: functional
In short: (§9)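 J774.2 cells seeded at 1 × 10^4 cells/well on coverslips and cultured 2 days. Infected with promastigotes at 10:1 with drug at IC25 added immediately, for 12 h at 37 °C in 5% CO2. Parasites and drug washed out, then grown 10 days with washing and fresh medium every 48 h. On methanol-fixed, Giemsa-stained slides, % infected cells and amastigotes per infected cell scored from more than 200 host cells. Three determinations.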

[25] = system: Leishmania braziliensis; experiment: as §8, with “[…] MHOM/BR/1975/M2904” for “infantum MCAN/ES/2001/UCM-10”, “of number of amastigotes per” for “of infection in”, “host cell” for “host cells”; type: functional; settings: MHOM/BR/75/M2904; in short: as §9
[26] = system: Leishmania infantum; experiment: Antileishmanial activity against promastigote form of Leishmania infantum MCAN/ES/2001/UCM-10 infected in J774.2 cells assessed as inhibition of number of amastigotes per host cell at IC25 concentration incubated for 12 hrs followed by compound washout measured after 48 hrs by microscopic analysis; type: functional; in short: as §9
[27] = system: Leishmania braziliensis; experiment: Antileishmanial activity against promastigote form of […] Leishmania braziliensis MHOM/BR/1975/M2904 infected in J774.2 cells assessed as inhibition of infection in host cells at IC25 concentration incubated for 12 hrs […] by microscopic analysis; type: functional; settings: MHOM/BR/75/M2904
[28] = Leishmania infantum, MCAN/ES/2001/UCM-10, 72 h
[29] = J774.2 cells, read-out: Ratio IC50

Molecule: MEGLUMINE ANTIMONATE [listing 1 of 2 here]
pIC50 [1]: 4.74
Ratio IC50 [2]: 0.5
pIC50 ([3]; j774.2): 4.51
Ratio IC50 [4]: 0.8
Ratio IC50 [5]: 0.8
pIC50 [6]: 4.51
pIC50 ([7]; j774.2): 4.71
Ratio IC50 [8]: 0.5
Ratio IC50 [9]: 0.6
pIC50 [10]: 4.51
Ratio IC50 [11]: 0.5

pIC50 [1, 28]: 4.62
pIC50 ([3]; Leishmania infantum, MCAN/ES/2001/UCM-10, J774.2, 72 h): 4.35
pIC50 [6, 28]: 4.53
pIC50 ([7]; Leishmania braziliensis, MHOM/BR/75/M2904, J774.2, 72 h): 4.72
pIC50 ([10]; Leishmania braziliensis, MHOM/BR/75/M2904, 72 h): 4.50
pIC50 [16]: 4.81
Molecule: Br.NCCCNCCN1CCNCc2cccc(n2)CNCC1
selectivity ratio [2, 29]: 4.9
Activity [12]: Active
selectivity ratio [4, 29]: 11.5
selectivity ratio [5, 29]: 9.1
Ratio [13]: 10
Activity [14]: Active
Ratio [15]: 15
selectivity ratio [8, 29]: 7.4
selectivity ratio [9, 29]: 14.2
selectivity ratio [11, 29]: 7
Activity [17]: Active
Ratio [18]: 11
Ratio [19]: 24
pIC50 [20]: 3.66
Ratio [21]: 14
Activity [22]: Active
Ratio [23]: 14

Molecule: MEGLUMINE ANTIMONATE [listing 2 of 2 here]
inhibition [24]: 24%
inhibition [25]: 37%
inhibition [26]: 30%
inhibition [27]: 22%
